Substitutions are numbered along the chain they refer to. Where “and” joins values, the source holds several entries; their conditions need not be identical. Equal entries are not always repeated. Entries after “also recorded” stand apart in the source; their conditions may differ. Starred links: 1 amine or outer side, 2 acyl side, 3 side chain; linkers in the order of their positions; H or OH if unused. Positions of bridges follow the written chain, without caps; N, C: chain ends. Non-standard residues stand in square brackets, D forms with d. Ala(13C3,15N) = 13C3,15N-labelled alanine, [13CH3][13C@H]([15NH][*:1])[13C](=O)[*:2]
Assays:
[1] = system: phosphorylated IRE1α; test: UPR marker phospho-IRE1α in TH-positive neurons after MPP+ injury; format: cell-based, rat; conditions: for UPR modulating effect on IRE1α pathway: compared to wild-type C-CDNF
Summary of the method: (§1)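 Rat primary mesencephalic neurons were pretreated with test compound (PBS stock diluted in medium) from 4 h before injury. They were then exposed on DIV6 to 4 µM MPP+ for 48 h, six wells per condition. Fixed cells were double-stained for TH plus phospho-IRE1α, ATF4 or ATF6, with Hoechst nuclear counterstain. Twenty 10x images per well were analysed automatically for TH/phospho-IRE1α overlap or stained nuclei in TH+ cells. Results are % vs control; one-way ANOVA with Dunnett's test.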

[2] = system: nucleus-localized ATF4; test: UPR marker nucleus-localized ATF4 in TH-positive neurons after MPP+ injury; format: cell-based, rat; conditions: for UPR modulating effect on PERK/ATF4 pathway: compared to wild-type C-CDNF
Summary of the method: as §1

[3] = system: nucleus-localized ATF6; test: UPR marker nucleus-localized ATF6 in TH-positive neurons after MPP+ injury; format: cell-based, rat
Summary of the method: as §1

[4] = molecular target: T1, GRP78-NBD (Homo sapiens, UniProt P11021); test: SEC-SAXS of GRP78-NBD and its complexes with CDNF or C-CDNF; format: binding
T1 sequence (P11021 26-382): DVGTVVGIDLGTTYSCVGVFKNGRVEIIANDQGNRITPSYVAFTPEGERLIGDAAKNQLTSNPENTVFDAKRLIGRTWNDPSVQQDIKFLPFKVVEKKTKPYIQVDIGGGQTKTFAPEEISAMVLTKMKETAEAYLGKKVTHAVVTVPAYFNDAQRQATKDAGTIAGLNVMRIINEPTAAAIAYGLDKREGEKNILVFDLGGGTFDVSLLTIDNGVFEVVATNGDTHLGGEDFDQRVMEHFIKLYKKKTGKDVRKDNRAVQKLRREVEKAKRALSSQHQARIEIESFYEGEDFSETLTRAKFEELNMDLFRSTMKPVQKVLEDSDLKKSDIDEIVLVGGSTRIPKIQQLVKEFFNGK
Summary of the method: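 Recombinant human proteins expressed in E. coli: CDNF in T7 Shuffle Express (to keep disulfides), GRP78-NBD in BL21 Star (DE3). In-line SEC-SAXS used 10 μl at ~10 mg/ml on Superdex 200 Increase at 0.35 ml/min and 20 °C, in PBS pH 7.2 with 1.5% glycerol. Data were collected at EMBL P12 (Pilatus 6M) in a 1 mm quartz capillary.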

[5] = molecular target: T1, GRP78-NBD; test: 2D 1H-13C HSQC NMR titration of 13C/15N-Ala labeled C-CDNF with GRP78-NBD; format: binding; conditions: GRP78-NBD 0-65 µM
[6] = molecular target: T1, GRP78-NBD; test: Spectral shift binding assay; conditions: ligand up to 100 μM; 25 °C
Summary of the method: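 Tag-free GRP78-NBD (His-tagged, expressed in E. coli BL21 Star (DE3), cobalt-affinity purified, TEV-cleaved, SEC-polished) labelled with NT-650-NHS, held at 10 nM. Ligand serial dilutions were made in PBS pH 7.2 with 0.05% Tween 20, giving 100 μM to 3.05 nM final. Read on Monolith X at 25 °C, 100% LED, as the 670/650 nm ratio. Amplitude is the unbound-to-bound plateau difference.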

[7] = system: TH-positive dopamine neurons (rat primary mesencephalic neurons); format: cell-based; conditions: for neuroprotective activity: any of the tested concentrations
Summary of the method: (§2)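 Rat primary mesencephalic neurons were used. On DIV6, medium (Neurobasal, B27, BDNF, GDNF) was replaced with medium containing 4 µM MPP+ for 48 h. Test compound, from PBS stocks diluted in medium, was added 4 h before MPP+. Six wells per condition; fixed, then immunostained for TH and α-synuclein. Twenty 10x images per well, automated count of TH+ neurons and TH/aSyn overlap area. Reported as % of untreated control; one-way ANOVA with Dunnett's test.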

[8] = system: α-synuclein (aSyn) aggregates in dopamine neurons; test: α-synuclein; format: cell-based, rat
Summary of the method: as §2

[9] = system: GRP78-NBD; conditions: crystal structure; cited from earlier work
[10] = MPP+ injury, 4 µM, 48 h, p < 0.0001 vs control
[11] = SEC-SAXS, PBS pH 7.2, 1.5% glycerol, 20 °C

C[n+]1ccc(-c2ccccc2)cc1 [MPP^+, 1-methyl-4-phenyl-pyrididium, reference compound]
increase of S724 phosphorylated IRE1α from control cells [1, 10]: 81.0 ± 5.0% | increase of nucleus-localized ATF4 from control cells [2, 10]: 42.1 ± 6.1 | increase of nucleus-localized ATF6 from control cells [3, 10]: 79.5 ± 6.2

GRP78-NBD: nucleotide-binding domain of GRP78 (aa 26-382), expressed in E. coli
Dmax (PDDF/P(r) analysis) [4, 11]: 6.5 nm and 6.5 ± 0.2 nm | Rg (Guinier Analysis) [4, 11]: 2.2 nm and 2.2 ± 0.1 nm | Envelope volume (ab initio modeling, Dammif) ([4]; from SEC-SAXS data): 83 nm^3

CDNF: Cerebral dopamine neurotrophic factor, CDNFWT (aa 25-187), expressed in E. coli
complex formation with GRP78-NBD ([4]; shift of SEC-SAXS elution peak to earlier elution, excess ligand): formed a complex with GRP78-NBD

B1: ^13C/^15N-Ala-labeled C-CDNF: C-CDNF with labeled alanine residues A135, A145, A162, A175, A179, A180 (peptide)
peptide: KYEKTLDL[Ala(13C3,15N)]SVDLRKMRV[Ala(13C3,15N)]ELKQILHSWGEECRAC[Ala(13C3,15N)]EKTDYVNLIQEL[Ala(13C3,15N)]PKY[Ala(13C3,15N)][Ala(13C3,15N)]THPKTEL
modifications: disulfide 32-35
effect of GRP78-NBD titration on Ala methyl groups [5]: The three well-resolved methyl groups of A145, A162 and A175 are clearly affected; also recorded: A179 and A180 do not display any clear effects

B2: C-CDNF-MT1 (protein)
peptide: KYEKTLDLASVDLRKMRVAELKQILHSWGEECRACAAATDYVNLIQELAPKYAATHPKTEL
modifications: disulfide 32-35
binding to GRP78-NBD (spectral shift), in words [6]: do not bind to GRP78-NBD | neuroprotective activity ([7]; MPP+ 48 h): did not show any neuroprotective activity | maximal increase of dopamine neuron survival from MPP+ model effect ([7]; maximal effect over tested concentrations (5-500 nM), p = 0.9771): 13.6 ± 6.7% | maximal reduction of aSyn aggregation from MPP+ model effect ([8]; maximal effect over tested concentrations (5-500 nM), p = 0.4382): 21.2 ± 5.9% | UPR modulating effect on IRE1α pathway [1]: nearly completely lost the UPR modulating effect | UPR modulating effect on PERK/ATF4 pathway [2]: nearly completely lost the UPR modulating effect

B3: C-CDNF-MT2: C-CDNF mutant E156/157/163A (peptide)
peptide: B2 peptide with E30A, E31A, A38K
modifications: disulfide 32-35
binding to GRP78-NBD (spectral shift), in words [6]: do not bind to GRP78-NBD | neuroprotective activity ([7]; MPP+ 48 h): did not show any neuroprotective activity | activity in neuroprotection or aSyn aggregation ([8]; all three tested concentrations, compared to wild-type C-CDNF): very low activity in neuroprotection or aSyn aggregation | UPR modulating effect on IRE1α pathway [1]: nearly completely lost the UPR modulating effect | UPR modulating effect on PERK/ATF4 pathway [2]: nearly completely lost the UPR modulating effect

B4: C-CDNF-MT3 (protein)
chain: B2 peptide with R33A, A37E
modifications: disulfide 32-35
binding to GRP78-NBD (spectral shift), in words [6]: impaired binding to GRP78-NBD; also recorded: weak binding to GRP78-NBD | increase of dopamine neuron survival from MPP+ model effect ([7]; 500 nM, MPP+ 48 h, p = 0.0878): 40.3 ± 8.4% | neuroprotective activity ([7]; MPP+ 48 h): reduced potency in the neuroprotection assay | reduction in aSyn aggregation, change from MPP+ model effect ([8]; 500 nM, MPP+ 48 h, p = 0.0073): −42.1 ± 7.7% | decrease in phospho-IRE1α ([1]; 500 nM, p = 0.0003): 67.2 ± 6.0% | UPR modulating activity ([1]; 5 and 50 nM): loss of UPR modulating activity | decrease in nuclear ATF4 ([2]; 500 nM, p = 0.0498): 55.3 ± 8.2% | ATF6 pathway modulating activity ([3]; 5-500 nM): dose-dependent effect

B5: MANF: mesencephalic astrocyte-derived neurotrophic factor (protein, UniProt P55145 25-182, looked up)
Mesencephalic …: LRPGDCEVCISYLGRFYQDLKDRDVTFSPATIENELIKFCREARGKENRLCYYIGATDDAATKIINEVSKPLAHHIPVEKICEKLKKKDSQICELKYDKQIDLSTVDLKKLRVKELKKILDDWGETCKGCAEKSDYIRKINELMPKYAPKAASARTDL
binding to GRP78 nucleotide-binding domain [9]: binds to the regulatory, nucleotide-binding domain of GRP78 via its C-terminal domain
